Data: ChEMBL document CHEMBL3856229, “Hybrid Antibiotic Overcomes Resistance in P. aeruginosa by Enhancing Outer Membrane Penetration and Reducing Efflux” (J Med Chem, 2016)
Values after ≈ are worked out from the molar mass of the structure shown.

Tests used:
Pseudomonas aeruginosa [1] = assay: Antibacterial activity against multidrug/extremely drug-resistant/colistin-susceptible Pseudomonas aeruginosa isolate 259-96918; type: functional
Pseudomonas aeruginosa [2] = assay: Antibacterial activity against Pseudomonas aeruginosa PAO1; type: functional
Enterococcus faecium = assay: Antibacterial activity against Enterococcus faecium ATCC 27270 after 24 hrs by microtitre broth dilution method; type: functional; details: ATCC 27270, 24 h
Escherichia coli [3] = assay: Antibacterial activity against amikacin-resistant Escherichia coli isolate CAN-ICU 63074 after 24 hrs by microtitre broth dilution method; type: functional; details: isolate CAN-ICU 63074, 24 h
Escherichia coli [4] = assay: Antibacterial activity against Escherichia coli ATCC 25922 after 24 hrs by microtitre broth dilution method; type: functional; details: ATCC 25922, 24 h
Escherichia coli [5] = assay: Antibacterial activity against gentamicin/tobramycin/ciprofloxacin-resistant Escherichia coli isolate CANWARD-2011 97615 harboring AAC3-2A after 24 hrs by microtitre broth dilution method; type: functional; details: isolate CANWARD-2011 97615, 24 h
Pseudomonas aeruginosa [6] = assay: Antibacterial activity against gentamicin/tobramycin-resistant Pseudomonas aeruginosa isolate CANWARD-2011 96846 after 24 hrs by microtitre broth dilution method; type: functional; details: isolate CANWARD-2011 96846, 24 h
[7] = Inhibition of Pseudomonas aeruginosa DNA gyrase A assessed as inhibition of DNA supercoiling using PBR322 DNA as substrate after 30 mins by SYBR Gold staining based agarose gel electrophoresis
Streptococcus pneumoniae = assay: Antibacterial activity against Streptococcus pneumoniae ATCC 49619 after 24 hrs by microtitre broth dilution method; type: functional; details: ATCC 49619, 24 h
Acinetobacter baumannii = assay: Antibacterial activity against Acinetobacter baumannii isolate CAN-ICU 63169 after 24 hrs by microtitre broth dilution method; type: functional; details: isolate CAN-ICU 63169, 24 h
Escherichia coli [8] = assay: Antibacterial activity against gentamicin-resistant Escherichia coli isolate CAN-ICU 61714 after 24 hrs by microtitre broth dilution method; type: functional; details: isolate CAN-ICU 61714, 24 h
Pseudomonas aeruginosa [9] = assay: Antibacterial activity against multidrug/extremely drug-resistant/colistin-susceptible Pseudomonas aeruginosa isolate 260-97103; type: functional
Klebsiella pneumoniae = assay: Antibacterial activity against Klebsiella pneumoniae ATCC 13883 after 24 hrs by microtitre broth dilution method; type: functional; details: ATCC 13883, 24 h
Staphylococcus aureus [10] = assay: Antibacterial activity against methicillin-resistant Staphylococcus aureus ATCC 33592 after 24 hrs by microtitre broth dilution method; type: functional; details: ATCC 33592, 24 h
Pseudomonas aeruginosa [11] = assay: Antibacterial activity against Pseudomonas aeruginosa ATCC 27853 after 24 hrs by microtitre broth dilution method; type: functional; details: ATCC 27853, 24 h
Pseudomonas aeruginosa [12] = assay: Antibacterial activity against multidrug/extremely drug-resistant/colistin-susceptible Pseudomonas aeruginosa isolate 262-101856; type: functional
Staphylococcus aureus [13] = assay: Antibacterial activity against Staphylococcus aureus ATCC 29213 after 24 hrs by microtitre broth dilution method; type: functional; details: ATCC 29213, 24 h
Enterococcus faecalis = assay: Antibacterial activity against Enterococcus faecalis ATCC 29212 after 24 hrs by microtitre broth dilution method; type: functional; details: ATCC 29212, 24 h
[14] = test system: Stenotrophomonas maltophilia; assay: Antibacterial activity against Stenotrophomonas maltophilia isolate CAN-ICU 62584 after 24 hrs by microtitre broth dilution method; type: functional; details: isolate CAN-ICU 62584, 24 h
[15] = test system: Staphylococcus epidermidis; assay: Antibacterial activity against methicillin-susceptible Staphylococcus epidermidis isolate CANWARD-2008 81388 after 24 hrs by microtitre broth dilution method; type: functional; details: isolate CANWARD-2008 81388, 24 h
Pseudomonas aeruginosa [16] = assay: Antibacterial activity against multidrug/extremely drug-resistant/colistin-susceptible Pseudomonas aeruginosa isolate 264-104354; type: functional
Pseudomonas aeruginosa [17] = assay: Antibacterial activity against gentamicin-resistant Pseudomonas aeruginosa isolate CAN-ICU 62308 after 24 hrs by microtitre broth dilution method; type: functional; details: isolate CAN-ICU 62308, 24 h
[18] = test system: Staphylococcus epidermidis; assay: Antibacterial activity against methicillin-resistant Staphylococcus epidermidis isolate CAN-ICU 61589 after 24 hrs by microtitre broth dilution method; type: functional; details: isolate CAN-ICU 61589, 24 h
[19] = Inhibition of circular DNA translation in Escherichia coli S30 extract after 60 mins by luciferase reporter gene assay
Method in brief: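 Translation was run in an E. coli S30 extract with a luciferase read-out. Luminescence is expressed as a percentage of the no-antibiotic control, taken as 100%.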

Pseudomonas aeruginosa [20] = assay: Antibacterial activity against multidrug-resistant/tobramycin-susceptible Pseudomonas aeruginosa isolate 79199; type: functional
Pseudomonas aeruginosa [21] = assay: Antibacterial activity against multidrug/extremely drug-resistant/colistin-susceptible Pseudomonas aeruginosa isolate 101885; type: functional
Pseudomonas aeruginosa [22] = assay: Antibacterial activity against multidrug-resistant/tobramycin-susceptible Pseudomonas aeruginosa isolate 83182; type: functional
Pseudomonas aeruginosa [23] = assay: Antibacterial activity against pandrug-resistant Pseudomonas aeruginosa isolate 91433; type: functional
Pseudomonas aeruginosa [24] = assay: Antibacterial activity against multidrug-resistant/tobramycin-susceptible Pseudomonas aeruginosa isolate 84745; type: functional
Pseudomonas aeruginosa [25] = assay: Antibacterial activity against multidrug-resistant/tobramycin-susceptible Pseudomonas aeruginosa isolate 86053; type: functional
Pseudomonas aeruginosa [26] = assay: Antibacterial activity against multidrug-resistant/tobramycin-susceptible Pseudomonas aeruginosa isolate 85322; type: functional
Pseudomonas aeruginosa [27] = assay: Antibacterial activity against multidrug-resistant/tobramycin-susceptible Pseudomonas aeruginosa isolate 86052; type: functional
Pseudomonas aeruginosa [28] = assay: Antibacterial activity against multidrug-resistant/tobramycin-susceptible Pseudomonas aeruginosa isolate 86067; type: functional
Pseudomonas aeruginosa [29] = assay: Antibacterial activity against multidrug-resistant/tobramycin-susceptible Pseudomonas aeruginosa isolate 86141; type: functional
Pseudomonas aeruginosa [30] = assay: Antibacterial activity against multidrug-resistant/tobramycin-susceptible Pseudomonas aeruginosa isolate 92014; type: functional
Pseudomonas aeruginosa [31] = assay: Antibacterial activity against multidrug-resistant/tobramycin-susceptible Pseudomonas aeruginosa isolate 80621; type: functional
Pseudomonas aeruginosa [32] = assay: Antibacterial activity against multidrug/extremely drug-resistant/colistin-susceptible Pseudomonas aeruginosa isolate 100036; type: functional
Pseudomonas aeruginosa [33] = assay: Antibacterial activity against pandrug-resistant Pseudomonas aeruginosa isolate 101243; type: functional
Pseudomonas aeruginosa [34] = assay: Antibacterial activity against multidrug-resistant/tobramycin-susceptible Pseudomonas aeruginosa isolate 86079; type: functional
Pseudomonas aeruginosa [35] = assay: Antibacterial activity against multidrug-resistant/tobramycin-susceptible Pseudomonas aeruginosa isolate 108590; type: functional

SMILES | MIC (Pseudomonas aeruginosa [1]) [µg/mL] | MIC (Pseudomonas aeruginosa [2]) [µg/mL] | MIC (Enterococcus faecium) [µg/mL] | MIC (Escherichia coli [3]) [µg/mL] | MIC (Escherichia coli [4]) [µg/mL] | MIC (Escherichia coli [5]) [µg/mL] | MIC (Pseudomonas aeruginosa [6]) [µg/mL] | IC50 [7] [nM] | MIC (Streptococcus pneumoniae) [µg/mL] | MIC (Acinetobacter baumannii) [µg/mL] | MIC (Escherichia coli [8]) [µg/mL] | MIC (Pseudomonas aeruginosa [9]) [µg/mL] | MIC (Klebsiella pneumoniae) [µg/mL] | MIC (Staphylococcus aureus [10]) [µg/mL] | MIC (Pseudomonas aeruginosa [11]) [µg/mL] | MIC (Pseudomonas aeruginosa [12]) [µg/mL] | MIC (Staphylococcus aureus [13]) [µg/mL] | MIC (Enterococcus faecalis) [µg/mL] | MIC (Pseudomonas aeruginosa [16]) [µg/mL] | MIC [18] [µg/mL] | also measured
COc1c(N2C[C@@H]3CCCN(CCCCCCCCCCCCOC[C@H]4O[C@H](O[C@@H]5[C@@H](O)[C@H](O[C@H]6O[C@H](CN)[C@@H](O)C[C@H]6N)[C@@H](N)C[C@H]5N)[C@H](O)[C@@H](N)[C@@H]4O)[C@@H]3C2)c(F)cc2c(=O)c(C(=O)O)cn(C3CC3)c12.Cl.Cl.Cl.Cl.Cl | > 32 | > 32 | 16 | 64 | 16 | 128 | 64 | 2600 | 64 | > 128 | 64 | 32 | 16 | 16 | 64 | > 32 | 16 | 32 | > 32 | 8 | MIC [14]: > 128 µg/mL; MIC [15]: 8 µg/mL; MIC (Pseudomonas aeruginosa [17]): 32 µg/mL
COc1c(N2C[C@@H]3CCCN(CCCCCCCCCCCCO[C@H]4[C@@H](O[C@@H]5[C@@H](O)[C@H](O[C@H]6O[C@H](CN)[C@@H](O)C[C@H]6N)[C@@H](N)C[C@H]5N)O[C@H](CO)[C@@H](O)[C@@H]4N)[C@@H]3C2)c(F)cc2c(=O)c(C(=O)O)cn(C3CC3)c12.Cl.Cl.Cl.Cl.Cl | > 32 | > 32 | 16 | 32 | 4 | 128 | > 128 | 2100 | 32 | 128 | 64 | > 32 | 4 | 8 | 16 | 32 | 4 | 32 | 32 | 8 | IC50 [19]: 130 nM; MIC [14]: > 128 µg/mL; MIC [15]: 2 µg/mL; MIC (Pseudomonas aeruginosa [17]): 128 µg/mL
NCC[C@H](O)C(=O)N[C@@H]1C[C@H](N)[C@@H](O[C@H]2O[C@H](CN)[C@@H](O)[C@H](O)[C@H]2O)[C@H](O)[C@H]1O[C@H]1O[C@H](CO)[C@@H](O)[C@H](N)[C@H]1O [AMIKACIN] |  |  |  | 32 (≈ 54.6 µM) |  |  |  |  |  |  |  |  |  |  |  |  |  |  |  |  | 
Cc1nnc(SCC2=C(C(=O)O)N3C(=O)[C@@H](NC(=O)Cn4cnnn4)[C@H]3SC2)s1 [CEFAZOLIN] |  |  |  |  |  |  |  |  |  |  |  |  |  |  |  |  |  |  |  | > 32 | 
CO/N=C(\C(=O)N[C@@H]1C(=O)N2C(C(=O)[O-])=C(C[N+]3(C)CCCC3)CS[C@H]12)c1csc(N)n1 [CEFEPIME] | > 64 |  |  |  |  |  |  |  |  |  |  | 16 (≈ 33.3 µM) |  |  |  | 32 (≈ 66.6 µM) |  |  | 32 (≈ 66.6 µM) |  | MIC (Pseudomonas aeruginosa [20]): 32 µg/mL (≈ 66.6 µM); MIC (Pseudomonas aeruginosa [21]): 8 µg/mL (≈ 16.6 µM); MIC (Pseudomonas aeruginosa [22]): 16 µg/mL (≈ 33.3 µM); MIC (Pseudomonas aeruginosa [23]): 16 µg/mL (≈ 33.3 µM); MIC (Pseudomonas aeruginosa [24]): 16 µg/mL (≈ 33.3 µM); MIC (Pseudomonas aeruginosa [25]): 64 µg/mL (≈ 133 µM); MIC (Pseudomonas aeruginosa [26]): 16 µg/mL (≈ 33.3 µM); MIC (Pseudomonas aeruginosa [27]): 16 µg/mL (≈ 33.3 µM); MIC (Pseudomonas aeruginosa [28]): 64 µg/mL (≈ 133 µM); MIC (Pseudomonas aeruginosa [29]): 16 µg/mL (≈ 33.3 µM); MIC (Pseudomonas aeruginosa [30]): 16 µg/mL (≈ 33.3 µM); MIC (Pseudomonas aeruginosa [31]): 8 µg/mL (≈ 16.6 µM); MIC (Pseudomonas aeruginosa [32]): 4 µg/mL (≈ 8.32 µM); MIC (Pseudomonas aeruginosa [33]): 64 µg/mL (≈ 133 µM); MIC (Pseudomonas aeruginosa [34]): 32 µg/mL (≈ 66.6 µM)
CC(C)(O/N=C(\C(=O)N[C@@H]1C(=O)N2C(C(=O)[O-])=C(C[n+]3ccccc3)CS[C@H]12)c1csc(N)n1)C(=O)O [CEFTAZIDIME] |  |  |  |  |  |  |  |  |  |  |  |  |  |  |  |  |  |  |  |  | MIC (Pseudomonas aeruginosa [20]): 32 µg/mL (≈ 58.5 µM); MIC (Pseudomonas aeruginosa [22]): > 32 µg/mL; MIC (Pseudomonas aeruginosa [24]): > 32 µg/mL; MIC (Pseudomonas aeruginosa [25]): > 32 µg/mL; MIC (Pseudomonas aeruginosa [26]): > 32 µg/mL; MIC (Pseudomonas aeruginosa [27]): > 32 µg/mL; MIC (Pseudomonas aeruginosa [35]): 32 µg/mL (≈ 58.5 µM); MIC (Pseudomonas aeruginosa [28]): > 32 µg/mL; MIC (Pseudomonas aeruginosa [29]): > 32 µg/mL; MIC (Pseudomonas aeruginosa [30]): > 32 µg/mL; MIC (Pseudomonas aeruginosa [31]): > 32 µg/mL; MIC (Pseudomonas aeruginosa [34]): > 32 µg/mL
